Test results taken from ChEMBL document CHEMBL3817728, “Synthesis, Evaluation, and Mechanism Study of Novel Indole-Chalcone Derivatives Exerting Effective Antitumor Activity Through Microtubule Destabilization in Vitro and in Vivo” (J Med Chem, 2016).

What was measured:
[1] = tested on: A549; assay: Antitumor activity against human A549 cells xenografted in BALB/c nude mouse assessed as tumor growth inhibition at 30 mg/kg, ip administered every other day for 1 month measured every other day post dose relative to vehicle-treated control; type: functional; details: read-out: TGI
[2] = tested on: Mus musculus; assay: Toxicity in BALB/c nude mouse xenografted with human A549 cells assessed as loss of body weight at 30 mg/kg, ip administered every other day for 1 month measured every other day post dose relative to vehicle-treated control; type: organism-based; details: in vivo
[3] = Solubility of the compound in sodium phosphate buffer at pH 7.4 at 25 +/- 1 degC; type: physicochemical
[4] = tested on: A549; assay: Cytotoxicity against human A549 cells assessed as cell viability after 48 hrs by MTT assay; type: functional, cell-based; details: A549, 48 h
Summary of the method: (§1)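 Cancer cell lines treated with compound for 48 h, and viability read by MTT assay. IC50 given as mean ± SD from at least three independent experiments.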

[5] = tested on: HeLa; assay: Cytotoxicity against human HeLa cells assessed as cell viability after 48 hrs by MTT assay; type: functional, cell-based; summary of the method: as §1
[6] = Cytotoxicity against human Bel7402 cells assessed as cell viability after 48 hrs by MTT assay; type: functional, cell-based; details: Bel-7402, 48 h; summary of the method: as §1
[7] = tested on: MCF7; assay: Cytotoxicity against human MCF7 cells assessed as cell viability after 48 hrs by MTT assay; type: functional, cell-based; details: MCF7, 48 h; summary of the method: as §1
[8] = tested on: A2780; assay: Cytotoxicity against human A2780 cells assessed as cell viability after 48 hrs by MTT assay; type: functional, cell-based; details: A2780, 48 h; summary of the method: as §1
[9] = Cytotoxicity against human HCT8 cells assessed as cell viability after 48 hrs by MTT assay; type: functional, cell-based; details: HCT-8, 48 h; summary of the method: as §1
[10] = Metabolic stability in Sprague-Dawley rat liver microsomes assessed as compound remaining at 30 mins in presence of NADPH regenerating system by HPLC method; type: ADME; details: read-out: Stability
Summary of the method: (§2)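 Test compound incubated with rat liver microsomes at 37 ℃ in buffer containing an NADPH regenerating system for the stated time. Remaining parent compound was quantified by HPLC.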

[11] = Metabolic stability in Sprague-Dawley rat liver microsomes assessed as compound remaining at 60 mins in presence of NADPH regenerating system by HPLC method; type: ADME; details: read-out: Stability; summary of the method: as §2
[12] = Metabolic stability in Sprague-Dawley rat liver microsomes assessed as compound remaining at 90 mins in presence of NADPH regenerating system by HPLC method; type: ADME; details: read-out: Stability; summary of the method: as §2
[13] = Metabolic stability in Sprague-Dawley rat liver microsomes assessed as compound remaining at 120 mins in presence of NADPH regenerating system by HPLC method; type: ADME; details: read-out: Stability
Summary of the method: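 Rat liver microsomes incubated with compound at 37 ℃ for indicated times in buffer containing NADPH regenerating system; residual parent determined by HPLC.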

[14] = Cytotoxicity against human A2780/TAX cells assessed as growth inhibition after 48 hrs by MTT assay; type: functional, cell-based
Summary of the method: (§3)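 Drug-resistant lines were tested by a 48 h MTT viability assay. IC50 was derived from dose-response curves and reported as mean ± SE of at least three independent experiments.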

[15] = Cytotoxicity against human HCT8/VCT cells assessed as growth inhibition after 48 hrs by MTT assay; type: functional, cell-based; summary of the method: as §3
[16] = Cytotoxicity against human MCF7/DX cells assessed as growth inhibition after 48 hrs by MTT assay; type: functional, cell-based; summary of the method: as §3

Row | solubility [3] [mg/mL] | Compound | inhibition in vivo at 30 mg/kg [1] [%] | Activity [2] | IC50 [4] [nM] | IC50 [5] [nM] | IC50 [6] [nM] | IC50 [7] [nM] | IC50 [8] [nM] | IC50 [9] [nM] | remaining at 0.5 h [10] [%] | remaining at 1 h [11] [%] | remaining at 1.5 h [12] [%] | remaining at 2 h [13] [%] | IC50 [14] [nM] | IC50 [15] [nM] | IC50 [16] [nM]
1 | 125 | COc1ccc2c(/C=C(\C)C(=O)c3cc(OC)c(OC)c(OC)c3)cn(P(=O)([O-])[O-])c2c1.[Na+].[Na+] | 70.4 | Non-toxic | 56 | 78 | 61 | 38 | 43 | 92 |  |  |  |  |  |  | 
2 |  | COc1ccc(/C=C\c2cc(OC)c(OC)c(OC)c2)cc1O [COMBRETASTATIN A4] |  |  | 5 | 12 | 3 |  | 9 | 1.7 | 68.1 | 28.6 | 23.1 | 20.7 | 58 | 5 | 27
